From ChEMBL document CHEMBL1123803, “Synthesis and biological activities of pseudopeptide analogues of the C-terminal heptapeptide of cholecystokinin. On the importance of the peptide bonds” (J Med Chem, 1987)

Organism: Rattus norvegicus
Assay: Activity on Amylase release from rat pancreatic acini was determined
Assay type: functional
Procedure, shortened: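 Dispersed rat pancreatic acini (about 1 mg protein/mL) in Hepes pH 7.4 standard incubation solution with 1% BSA, 1 mM calcium, 5 mM theophylline, gassed 95% O2/5% CO2; incubated 30 min at 37 °C across a concentration range. Amylase measured with Phadebas reagent; release = with minus without secretagogue, as percent of maximal CCK-8 stimulation. Duplicates, means of at least three experiments.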

CCCC[C@H](NC(=O)[C@H](Cc1ccc(OS(=O)(=O)O)cc1)NC(=O)[C@H](CC(=O)O)NC(=O)OC(C)(C)C)C(=O)NCC(=O)N[C@@H](Cc1c[nH]c2ccccc12)C(=O)N[C@@H](CCCC)C(=O)N[C@@H](CC(=O)O)C(=O)N[C@@H](Cc1ccccc1)C(N)=O showed a conc. for maximal amylase release of 300 pM.
